Experimental data: ChEMBL document CHEMBL3797147, “Nitric oxide production inhibition and mechanism of phenanthrene analogs in lipopolysaccharide-stimulated RAW264.7 macrophages” (Bioorg Med Chem Lett, 2016)
Each block holds one molecule with its values, some of them ahead of it. Active and inactive are the calls of the source. The calls are words filed in the database; no cut-off is given here.

Columns and labels:
[1] = Cytotoxicity against mouse RAW264.7 cells assessed as cell viability at 50 uM incubated for 24 hrs by Alamar-Blue assay; assay type: cell-based; conditions: read-out: Activity
RAW264.7 [2] = assay: Anti-inflammatory activity in mouse RAW264.7 cells assessed as LPS-induced nitric oxide production level at 50 uM pre-incubated for 2 hrs before LPS stimulation for 24 hrs by Griess assay relative to untreated control; assay type: functional
In short: (§1)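 Cells pretreated with compound at various concentrations for 2 h, then LPS 0.5 µg/mL added for 24 h; nitrite in medium read with Griess reagent; means ± SD of triplicates.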

RAW264.7 [3] = assay: Inhibition of LPS-induced iNOS mRNA expression in mouse RAW264.7 cells at 10 uM pre-incubated for 2 hrs before LPS stimulation for 24 hrs by qRT-PCR method; assay type: functional, cell-based
In short: (§2)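 Cells pretreated with compound or 10 µM BAY 11-7082 for 2 h, then LPS 0.5 µg/mL for 24 h; total RNA extracted, iNOS mRNA by qRT-PCR normalised to GAPDH.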

RAW264.7 [4] = assay: Anti-inflammatory activity in mouse RAW264.7 cells assessed as LPS-induced nitric oxide production level at 10 uM pre-incubated for 2 hrs before LPS stimulation for 24 hrs by Griess assay relative to untreated control; assay type: functional; in short: as §1
RAW264.7 [5] = assay: Inhibition of LPS-induced IL-1beta mRNA expression in mouse RAW264.7 cells at 10 uM pre-incubated for 2 hrs before LPS stimulation for 24 hrs by qRT-PCR method; assay type: functional, cell-based
In short: (§3)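 Cells in 6-well plates pretreated (1, 10, 50 µM; BAY 11-7082 10 µM reference) 2 h before LPS 0.5 µg/mL for 24 h; IL-1b and IL-6 mRNA by qRT-PCR against GAPDH; mean ± SD of three experiments in triplicate.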

RAW264.7 [6] = assay: Inhibition of LPS-induced IL-6 mRNA expression in mouse RAW264.7 cells at 10 uM pre-incubated for 2 hrs before LPS stimulation for 24 hrs by qRT-PCR method; assay type: functional, cell-based; in short: as §3
RAW264.7 [7] = assay: Inhibition of LPS-induced iNOS protein expression in mouse RAW264.7 cells pre-incubated for 2 hrs before LPS stimulation for 24 hrs by Western blotting method; assay type: functional, cell-based
In short: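 Cells in 6-well plates pretreated (1, 10, 50 µM; BAY 11-7082 10 µM) for 2 h, LPS 0.5 µg/mL 24 h; lysates immunoblotted with anti-iNOS, GAPDH loading control.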

RAW264.7 [8] = assay: Inhibition of LPS-induced IL-6 mRNA expression in mouse RAW264.7 cells pre-incubated for 2 hrs before LPS stimulation for 24 hrs by qRT-PCR method; assay type: functional, cell-based; in short: as §3
RAW264.7 [9] = assay: Inhibition of LPS-induced iNOS mRNA expression in mouse RAW264.7 cells pre-incubated for 2 hrs before LPS stimulation for 24 hrs by qRT-PCR method; assay type: functional, cell-based; in short: as §2
[10] = target: Mitogen-activated protein kinase 1 and 3 (ERK2 and ERK1) (Mus musculus) (UniProt P63085+Q63844); assay: Inhibition of LPS-induced ERK1/2 MAPK phosphorylation in mouse RAW264.7 cells at 1 to 50 uM pre-incubated for 2 hrs before LPS stimulation for 30 mins by Western blotting method
RAW264.7 [11] = assay: Inhibition of LPS-induced IL-6 protein expression in mouse RAW264.7 cells at 1 to 50 uM pre-incubated for 2 hrs before LPS stimulation for 24 hrs by ELISA
[12] = target: T1, NF-kappa-B inhibitor alpha (Mus musculus) (UniProt Q9Z1E3); assay: Inhibition of LPS-induced IkappaB-alpha degradation in mouse RAW264.7 cells at 1 to 50 uM pre-incubated before LPS stimulation for 5 mins by Western blotting method
T1 sequence (whole entry): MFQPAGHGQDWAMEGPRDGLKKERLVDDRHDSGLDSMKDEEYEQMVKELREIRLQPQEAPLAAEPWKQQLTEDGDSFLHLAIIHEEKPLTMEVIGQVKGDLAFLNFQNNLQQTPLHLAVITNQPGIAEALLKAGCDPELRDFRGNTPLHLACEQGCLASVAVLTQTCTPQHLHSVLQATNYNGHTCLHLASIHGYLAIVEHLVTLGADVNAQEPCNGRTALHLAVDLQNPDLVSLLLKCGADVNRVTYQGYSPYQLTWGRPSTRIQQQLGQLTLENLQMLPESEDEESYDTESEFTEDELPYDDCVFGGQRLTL

[13] = target: T1, NF-kappa-B inhibitor alpha (Mus musculus); assay: Inhibition of LPS-induced IkappaB-alpha phosphorylation in mouse RAW264.7 cells at 1 to 50 uM pre-incubated before LPS stimulation for 5 mins by Western blotting method
RAW264.7 [14] = assay: Anti-inflammatory activity in mouse RAW264.7 cells assessed as reduction in LPS-induced nitric oxide production level pre-incubated for 2 hrs before LPS stimulation for 24 hrs by Griess assay relative to untreated control; assay type: functional, cell-based; in short: as §1
RAW264.7 [15] = assay: Inhibition of LPS-induced IL-1beta mRNA expression in mouse RAW264.7 cells pre-incubated for 2 hrs before LPS stimulation for 24 hrs by qRT-PCR method; assay type: functional, cell-based; in short: as §3
JNK1/JNK2 (Mus musculus) = JNK1/JNK2 (Mus musculus) (UniProt Q91Y86+Q9WTU6); assay: Inhibition of LPS-induced JNK1/2 MAPK phosphorylation in mouse RAW264.7 cells at 1 to 50 uM pre-incubated for 2 hrs before LPS stimulation for 30 mins by Western blotting method
[16] = target: MAP kinase p38 (Mus musculus) (UniProt P47811+O08911+Q9WUI1+Q9Z1B7); assay: Inhibition of LPS-induced p38 MAPK phosphorylation in mouse RAW264.7 cells at 1 to 50 uM pre-incubated for 2 hrs before LPS stimulation for 30 min by Western blotting method
[17] = target: RAC-alpha serine/threonine-protein kinase (Mus musculus) (UniProt P31750); assay: Inhibition of LPS-induced AKT phosphorylation in mouse RAW264.7 cells at 1 to 50 uM pre-incubated for 30 mins before LPS stimulation for 30 mins by Western blotting method
RAC-alpha serine/threonine-protein kinase (Mus musculus), sequence (P31750 whole entry): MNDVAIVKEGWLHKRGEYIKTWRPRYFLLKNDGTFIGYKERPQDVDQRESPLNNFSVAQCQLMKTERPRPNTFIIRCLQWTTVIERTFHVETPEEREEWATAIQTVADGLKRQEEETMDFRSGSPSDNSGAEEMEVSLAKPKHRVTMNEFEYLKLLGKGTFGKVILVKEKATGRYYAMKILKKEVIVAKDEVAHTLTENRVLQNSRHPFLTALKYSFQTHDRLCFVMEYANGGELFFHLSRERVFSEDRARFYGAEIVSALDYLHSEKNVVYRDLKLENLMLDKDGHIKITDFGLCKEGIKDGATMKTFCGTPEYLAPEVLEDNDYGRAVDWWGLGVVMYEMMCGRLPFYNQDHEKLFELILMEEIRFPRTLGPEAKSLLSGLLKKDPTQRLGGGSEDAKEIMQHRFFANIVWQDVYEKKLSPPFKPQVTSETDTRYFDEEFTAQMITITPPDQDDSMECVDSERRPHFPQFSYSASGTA

JNK1/JNK2 (Mus musculus), sequence (Q91Y86 whole entry, looked up): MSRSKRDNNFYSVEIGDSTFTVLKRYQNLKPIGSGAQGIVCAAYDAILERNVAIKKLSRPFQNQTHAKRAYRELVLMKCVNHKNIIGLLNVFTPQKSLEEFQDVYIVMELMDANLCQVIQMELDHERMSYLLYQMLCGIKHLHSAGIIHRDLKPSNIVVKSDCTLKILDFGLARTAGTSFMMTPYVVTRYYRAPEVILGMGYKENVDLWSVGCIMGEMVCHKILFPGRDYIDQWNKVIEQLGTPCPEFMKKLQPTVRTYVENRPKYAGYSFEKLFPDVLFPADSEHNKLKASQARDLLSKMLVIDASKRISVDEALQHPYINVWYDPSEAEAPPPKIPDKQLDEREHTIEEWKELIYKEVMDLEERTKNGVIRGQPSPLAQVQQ
JNK1/JNK2 (Mus musculus), sequence (Q9WTU6 whole entry, looked up): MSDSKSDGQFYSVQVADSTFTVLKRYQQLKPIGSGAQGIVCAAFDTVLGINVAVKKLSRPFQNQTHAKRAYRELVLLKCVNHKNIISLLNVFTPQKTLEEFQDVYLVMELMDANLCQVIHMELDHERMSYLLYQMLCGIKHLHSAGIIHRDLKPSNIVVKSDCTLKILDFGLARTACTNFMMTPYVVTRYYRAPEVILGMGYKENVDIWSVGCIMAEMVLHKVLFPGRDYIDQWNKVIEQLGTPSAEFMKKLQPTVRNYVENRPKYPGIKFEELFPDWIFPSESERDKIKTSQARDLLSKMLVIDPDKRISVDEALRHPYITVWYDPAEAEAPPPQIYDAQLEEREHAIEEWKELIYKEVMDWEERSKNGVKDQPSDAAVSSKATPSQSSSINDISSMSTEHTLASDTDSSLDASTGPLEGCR
Mitogen-activated protein kinase 1 and 3 (ERK2 and ERK1) (Mus musculus), sequence (P63085 whole entry, looked up): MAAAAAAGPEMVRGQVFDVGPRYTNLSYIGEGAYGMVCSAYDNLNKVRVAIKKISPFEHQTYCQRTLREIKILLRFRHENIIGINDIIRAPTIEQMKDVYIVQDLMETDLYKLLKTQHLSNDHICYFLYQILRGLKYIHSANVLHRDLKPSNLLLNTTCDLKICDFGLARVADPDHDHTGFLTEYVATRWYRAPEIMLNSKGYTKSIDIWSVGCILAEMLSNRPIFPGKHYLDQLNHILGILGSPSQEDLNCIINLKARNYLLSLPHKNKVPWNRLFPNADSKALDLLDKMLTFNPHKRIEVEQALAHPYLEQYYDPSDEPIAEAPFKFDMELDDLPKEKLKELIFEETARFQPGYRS
Mitogen-activated protein kinase 1 and 3 (ERK2 and ERK1) (Mus musculus), sequence (Q63844 whole entry, looked up): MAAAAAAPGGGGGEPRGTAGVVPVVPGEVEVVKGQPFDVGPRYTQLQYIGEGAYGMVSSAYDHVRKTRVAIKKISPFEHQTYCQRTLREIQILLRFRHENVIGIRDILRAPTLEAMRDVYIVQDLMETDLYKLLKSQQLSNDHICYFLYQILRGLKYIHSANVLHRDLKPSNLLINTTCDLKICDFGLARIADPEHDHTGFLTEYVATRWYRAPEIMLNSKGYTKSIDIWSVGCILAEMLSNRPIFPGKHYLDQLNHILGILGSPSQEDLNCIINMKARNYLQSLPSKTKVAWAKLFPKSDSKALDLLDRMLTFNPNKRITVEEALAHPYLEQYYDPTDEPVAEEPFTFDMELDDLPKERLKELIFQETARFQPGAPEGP

SMILES: COC(=O)c1cc2cc(OC)c(OC)cc2c2cc(OC)c(OC)cc12
viability at 24 h, 50 µM [1]: 101%
Activity (RAW264.7 [2]): 45.3%

SMILES: COC(=O)/C(=C\c1ccc2c(c1)OCO2)c1ccc(OC)c(OC)c1
viability at 24 h, 50 µM [1]: 56.1%
Activity (RAW264.7 [2]): 79%

SMILES: COc1cc2cc(C(=O)O)c3cc(OC)c(OC)cc3c2cc1OC
viability at 24 h, 50 µM [1]: 101%
Activity (RAW264.7 [2]): 78.2%

SMILES: COc1cc2cc(C#N)c3cc(OC)c(OC)cc3c2cc1OC
viability at 24 h, 50 µM [1]: 102%
Activity (RAW264.7 [2]): 108.8%

SMILES: COC(=O)c1cc2cc3c(cc2c2cc(OC)c(OC)cc12)OCO3
viability at 24 h, 50 µM [1]: 101%
Activity (RAW264.7 [2]): 75%

SMILES: COc1ccc(/C=C(\C#N)c2ccc(OC)c(OC)c2)cc1OC
viability at 24 h, 50 µM [1]: 96.7%
Activity (RAW264.7 [2]): 46.7%

SMILES: Cc1ccc(S(=O)(=O)/C=C/C#N)cc1
inhibition (RAW264.7 [3]): Active
Activity (RAW264.7 [4]): 1.2%
inhibition (RAW264.7 [5]): Active
inhibition (RAW264.7 [6]): Active

inhibition [10]: inactive
inhibition [12]: Active
inhibition [13]: Active
IC50 (RAW264.7 [14]): 5.05 µM
inhibition (JNK1/JNK2 (Mus musculus)): inactive
inhibition [16]: Active
inhibition [17]: Active
SMILES: COC(=O)/C(=C/c1ccc(OC)c(OC)c1)c1ccc(OC)c(OC)c1
inhibition (RAW264.7 [7]): Dose-dependent effect
viability at 24 h, 50 µM [1]: 114%
inhibition (RAW264.7 [8]): Dose-dependent effect
inhibition (RAW264.7 [9]): Dose-dependent effect
Activity (RAW264.7 [2]): 3.9%
inhibition (RAW264.7 [11]): Active
inhibition (RAW264.7 [15]): Dose-dependent effect

SMILES: COC(=O)/C(=C/c1ccc2c(c1)OCO2)c1ccc(OC)c(OC)c1
viability at 24 h, 50 µM [1]: 88%
Activity (RAW264.7 [2]): 109.2%

SMILES: COc1ccc(/C(=C/c2ccc3c(c2)OCO3)C(=O)O)cc1OC
viability at 24 h, 50 µM [1]: 103%
Activity (RAW264.7 [2]): 106.9%

SMILES: COC(=O)c1cc2cc(OC)ccc2c2cc(OC)c(OC)cc12
viability at 24 h, 50 µM [1]: 99.3%
Activity (RAW264.7 [2]): 48.8%

SMILES: CCN(CC)C(=O)/C(=C/c1ccc(OC)c(OC)c1)c1ccc(OC)c(OC)c1
viability at 24 h, 50 µM [1]: 111%
Activity (RAW264.7 [2]): 92.7%

SMILES: COc1ccc(/C=C(\C(=O)O)c2ccc(OC)c(OC)c2)cc1OC
viability at 24 h, 50 µM [1]: 106%
Activity (RAW264.7 [2]): 120.7%

IC50 (RAW264.7 [14]): 37.3 µM
SMILES: COC(=O)/C(=C/c1ccc(OC)c(OC)c1)c1ccc(OC)cc1
viability at 24 h, 50 µM [1]: 66.7%
Activity (RAW264.7 [2]): 45.5%

SMILES: COc1cc2c(C(=O)O)cc3cc4c(cc3c2cc1OC)OCO4
viability at 24 h, 50 µM [1]: 107%
Activity (RAW264.7 [2]): 53.1%

SMILES: COc1ccc(/C(=C\c2ccc3c(c2)OCO3)C(=O)O)cc1OC
viability at 24 h, 50 µM [1]: 123%
Activity (RAW264.7 [2]): 86%

SMILES: COC(=O)/C(=C\c1ccc(OC)c(OC)c1)c1ccc(OC)c(OC)c1
viability at 24 h, 50 µM [1]: 91.1%
Activity (RAW264.7 [2]): 98.7%

SMILES: COc1ccc(/C=C(/C(=O)O)c2ccc(OC)c(OC)c2)cc1OC
viability at 24 h, 50 µM [1]: 121%
Activity (RAW264.7 [2]): 64.3%

SMILES: COC(=O)/C(=C/c1cccc(OC)c1)c1ccc(OC)c(OC)c1
viability at 24 h, 50 µM [1]: 76.5%
Activity (RAW264.7 [2]): 84.6%

SMILES: COC(=O)c1cc2cc(OC)c(OC)cc2c2cc(OC)ccc12
viability at 24 h, 50 µM [1]: 99.7%
Activity (RAW264.7 [2]): 83%

IC50 (RAW264.7 [14]): 20.3 µM
SMILES: CCN(CC)C(=O)c1cc2cc(OC)c(OC)cc2c2cc(OC)c(OC)cc12
viability at 24 h, 50 µM [1]: 94.7%
Activity (RAW264.7 [2]): 39.8%
